Values joined by “and” are separate entries in the source; they are usually repeats but may differ in a detail not shown here. Equal entries are not always repeated.
Key:
[1] = Ratio of cytotoxicity to anti BVDV activity of the compound; design: species or system Bos taurus; conditions: cattle; for selectivity ratio: read-out: CC50/EC50
[2] = Anti BVDV activity in MDBK (Madin-darby bovine kidney) cells; format: functional, Bos taurus
How it was run: (§1)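 MDBK cells in DMEM with 10% heat-inactivated horse serum, penicillin and streptomycin, seeded at 5 × 10^5 cells/ml and incubated overnight at 37 °C. Infected with about 100 focus forming units of BVDV (nose strain) in the presence of graded compound concentrations for 24 h. Monolayers washed with PBS, overlaid with medium containing bactoagar, incubated a further 24 h. Viral foci counted microscopically.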

[3] = Anti-bovine viral diarrhoea virus activity relative to ribavirin; format: functional, Bos taurus
Bos taurus [4] = organism: Bos taurus; assay: Anti BVDV activity relative to ribavirin; format: functional
[5] = Cytotoxicity in MDBK (Madin-darby bovine kidney) cells; format: cell-based, Bos taurus; conditions: cattle
How it was run: (§2)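 Cell viability assay: MDBK cells at 2 × 10^4 per well, cultured with graded compound concentrations at 37 °C for 3 days. Viable cells measured colorimetrically with a water-soluble tetrazolium dye.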

[6] = Anti BVDV activity in MDBK (Madin-darby bovine kidney) cells (Ribavirin EC50 0.61 and CC50 90.2); format: functional, Bos taurus; how it was run: as §1
Bos taurus [7] = organism: Bos taurus; assay: Anti BVDV activity relative to ribavirin (Ribavirin EC50 0.61 and CC50 90.2); format: functional
[8] = Cytotoxicity in MDBK (Madin-darby bovine kidney) cells (Ribavirin EC50 0.61 and CC50 90.2); format: cell-based, Bos taurus; conditions: cattle; how it was run: as §2
[9] = Anti BVDV activity in MDBK (Madin-darby bovine kidney) cells (Ribavirin EC50 1.2 and CC50 >100); format: functional, Bos taurus; how it was run: as §1
Bos taurus [10] = organism: Bos taurus; assay: Anti BVDV activity relative to ribavirin (EC50 1.2 and CC50 >100); format: functional
[11] = Cytotoxicity in MDBK (Madin-darby bovine kidney) cells (Ribavirin EC50 1.2 and CC50 >100); format: cell-based, Bos taurus; conditions: cattle; how it was run: as §2

Compound	EC50 [2]	EC50rel (Bos taurus [4])	CC50 [5]	selectivity ratio [1]	also measured
NC(=O)c1ncn([C@@H]2O[C@H](CO)[C@@H](O)[C@H]2O)n1 [RIBAVIRIN]	1.5 µM and 0.67 µM	1	> 100 µM	–	CC50/EC50 [1]: < 150 and > 67; EC50rel [3]: 1
COC(=O)Nc1ccn([C@@H]2O[C@H](CO)C(O)[C@@H]2OC2Sc3ccccc3S2)c(=O)n1 (stereo partly drawn)	–	–	–	1.19	EC50 [6]: 50.3 µM; EC50rel (Bos taurus [7]): 82.5; CC50 [8]: 60.1 µM
CSc1ccccc1SCO[C@H]1C[C@H](n2cnc3c(O)nc(N)nc32)O[C@@H]1CO	> 100 µM	–	> 100 µM	–	–
Cc1cn([C@H]2C[C@H](OC3Sc4ccccc4S3)[C@@H](C)O2)c(=O)[nH]c1=O	86.7 µM	57.8	81.3 µM	0.93	–
Nc1nc(O)c2ncn([C@@H]3O[C@H](CO)C(O)[C@@H]3OC3Sc4ccccc4S3)c2n1 (stereo partly drawn)	14.4 µM	21.5	73.2 µM	5.09	–
CSc1ccccc1SCO[C@H]1C[C@H](n2cnc3c(N)ncnc32)O[C@@H]1CO	> 100 µM	–	> 100 µM	–	–
Nc1nc(O)c2ncn([C@H]3C[C@H](OC4Sc5ccccc5S4)[C@@H](CO)O3)c2n1	79.4 µM	52.9	> 100 µM	> 1.3	–
OC[C@H]1O[C@@H](n2cnc3c(O)ncnc32)[C@@H](OC2Sc3ccccc3S2)C1O (stereo partly drawn)	–	–	–	3.21	EC50 [9]: 18.4 µM; EC50rel (Bos taurus [10]): 15.3; CC50 [11]: 59.2 µM
Nc1ncnc2c1ncn2[C@@H]1O[C@H](CO)C(O)[C@@H]1OC1Sc2ccccc2S1 (stereo partly drawn)	39.2 µM	58.5	74.3 µM	1.89	–
Nc1ccn([C@H]2C[C@H](OC3Sc4ccccc4S3)[C@@H](CO)O2)c(=O)n1	69.1 µM	46.1	69.7 µM	1	–
COC1Sc2ccccc2S1	> 100 µM	–	> 100 µM	–	–
O=c1ccn([C@@H]2O[C@H](CO)C(OC3Sc4ccccc4S3)[C@@H]2O)c(=O)[nH]1 (stereo partly drawn)	50.6 µM	75.5	73.9 µM	1.46	–
CSc1ccccc1SCO[C@H]1C[C@H](n2ccc(N)nc2=O)O[C@@H]1CO	> 100 µM	–	> 100 µM	–	–
CSc1ccccc1SCO[C@H]1C[C@H](n2cc(C)c(=O)[nH]c2=O)O[C@@H]1CO	89.6 µM	59.7	> 100 µM	> 1.1	–
Nc1ccn([C@@H]2O[C@H](CO)C(O)[C@@H]2OC2Sc3ccccc3S2)c(=O)n1 (stereo partly drawn)	28.5 µM	42.5	70.4 µM	2.47	–
O=c1ccn([C@@H]2O[C@H](CO)C(O)[C@@H]2OC2Sc3ccccc3S2)c(=O)[nH]1 (stereo partly drawn)	56.7 µM	84.6	67.3 µM	1.19	–
Nc1ncnc2c1ncn2[C@H]1C[C@H](OC2Sc3ccccc3S2)[C@@H](CO)O1	63.8 µM	42.5	68.4 µM	1.1	–
O=c1ccn([C@@H]2O[C@H](CO)C(OC3Sc4ccccc4S3)[C@@H]2OC2Sc3ccccc3S2)c(=O)[nH]1 (stereo partly drawn)	< 48 µM	< 71.7	48 µM	–	–
Cc1cn([C@H]2C[C@H](OC3Sc4ccccc4S3)[C@@H](CO)O2)c(=O)[nH]c1=O	46.8 µM	–	72.4 µM	1.5	EC50rel [3]: 31.2

— ChEMBL document CHEMBL1138786, “Synthesis of benzodithiol-2-yl-substituted nucleoside derivatives as lead compounds having anti-bovine viral diarrhea virus activity” (J Med Chem, 2004)
